Laboratory results: ChEMBL document CHEMBL4831490, “Silyl resveratrol derivatives as potential therapeutic agents for neurodegenerative and neurological diseases” (Eur J Med Chem, 2021)
In brackets after ≈: the same amount, converted by molar mass. Activity calls are given as the source filed them. The calls are words filed in the database; no cut-off is given here.

Columns and labels:
Danio rerio = species: Danio rerio; assay: Neuroprotective activity against PTZ-induced neuronal damage in 5 dpf zebrafish AB larvae assessed as effect on AChE activity at 10 uM pretreated for 1 hr followed by removal of medium and subsequent addition of fresh medium containing PTZ and compounds measured after 6 hrs by Ellman's method; format: functional, organism-based; settings: time 7.0 hrs
Summary of the method: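 Zebrafish AB larvae at 120 hpf, five per well, ten replicates, two independent experiments. Pretreated 1 h at 26 °C with compound (10 µM) in water with 0.1% DMSO, then after a media change kept 6 h at 26 °C with compound plus 5 mM PTZ. Physostigmine (20 µM) was the control inhibitor. Homogenate supernatant assayed by Ellman method; activity normalized to BCA protein, as % of control.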

[1] = Toxicity in 3hpf zebrafish AB embryo assessed as median lethal dose measured 96 hpf; set-up: species or system Danio rerio; settings: in vivo
Summary of the method: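 AB zebrafish embryos collected 3 hpf, 20 per well in E3 medium with graded compound concentrations, kept at 28.5 °C to 96 hpf. LC50 was fitted as a sigmoid to mortality. NOEC/LOEC used >20% mortality as the effect. Negative control was 0.1% DMSO in triplicate; DEAB (0.1 µM–1 mM) served as positive control.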

[2] = Aqueous solubility of the compound; format: physicochemical
[3] = Toxicity in 3hpf zebrafish AB embryo assessed as NOAEL measured 96 hpf; set-up: species or system Danio rerio; settings: in vivo, 96 h
Summary of the method: (§1)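 Zebrafish AB embryos collected at 3 hpf, 20 per well, in E3 medium with graded compound concentrations. Incubated 28.5 °C for 93 h further (to 96 hpf), mortality scored. NOEC/LOEC defined by mortality above 20%. Controls: 0.1% DMSO, three replicates; DEAB at 5 concentrations.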

[4] = Toxicity in 3hpf zebrafish AB embryo assessed as LOAEL measured 96 hpf; set-up: species or system Danio rerio; settings: in vivo, 96 h; summary of the method: as §1
RAW264.7 [5] = assay: Antiinflammatory activity in mouse RAW 264.7 cells assessed as decrease in LPS-induced TNF-alpha production at 10 uM measured after 24 hrs by ELISA; format: functional, cell-based
Summary of the method: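 RAW 264.7 macrophages, 5 × 10⁵ per well, given compound at 10 µM then stimulated with LPS (final 100 ng/mL). TNF-α in supernatants after 24 h measured by ELISA with capture/biotinylated detection antibody pairs.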

SH-SY5Y [6] = assay: Neuroprotective activity against H2O2-induced oxidative stress in human SH-SY5Y cells assessed as increase in cell viability at 10 uM pretreated with H2O2 for 10 mins followed by compound treatment and measured after 24 hrs by MTT assay; format: functional, cell-based
SH-SY5Y [7] = assay: Cytotoxicity against human SH-SY5Y cells assessed as reduction in cell viability at 10 uM measured after 24 hrs by MTT assay relative to control; format: cell-based
Summary of the method: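 SH-SY5Y cells grown in DMEM-F12 with 10% iFBS on collagen-pretreated plates; 2 × 10⁴ cells per well, left 24 h before compound in DMSO (final 1% DMSO) at 1, 10 and 100 µM. Viability by MTT 24 h after addition; mean and SD of at least eight readings from various experiments.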

RAW264.7 [8] = assay: Antiinflammatory activity in mouse RAW 264.7 cells assessed as inhibition of LPS-induced nitric oxide production at 10 uM measured after 24 hrs by Griess reagent assay; format: functional, cell-based
Summary of the method: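 NO in 24 h culture supernatants of LPS-stimulated RAW 264.7 cells (compound 10 µM, LPS final 100 ng/mL) estimated indirectly as nitrite concentration.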

RAW264.7 [9] = assay: Antiinflammatory activity in mouse RAW 264.7 cells assessed as decrease in LPS-induced IL-6 production at 10 uM measured after 24 hrs by ELISA; format: functional, cell-based
Summary of the method: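 RAW 264.7 macrophages, 5 × 10⁵ per well, compound added then stimulated with LPS (final 100 ng/mL) or left unstimulated; IL-6 in supernatant measured after 24 h by sandwich ELISA with capture/biotinylated detection antibodies.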

Mus musculus [10] = assay: Immunosuppressive activity in MOG (35 to 55 residues)/pertussis toxin-induced experimental autoimmune encephalomyelitis C57BL/6 mouse model assessed as reduction in clinical scores at 20 mg/kg, ip starting from 20 days post disease progression and administered for 2 weeks; format: functional, organism-based
[11] = Hydrolytic stability of the compound in mouse serum assessed as parent compound remaining measured after 24 hrs; format: ADME, cell-free; settings: read-out: Stability
Summary of the method: (§2)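 Hydrolytic stability measured in mouse serum at 1 h and 24 h.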

[12] = Stability of the compound in PBS buffer assessed as parent compound remaining measured after 72 hrs; format: physicochemical; settings: read-out: Stability
Summary of the method: (§3)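 Compound incubated 72 h in PBS 1x (pH 7.4) or in SH-SY5Y culture medium; percentage of compound remaining determined.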

Mus musculus [13] = assay: Neuroprotective activity in C57BL/6 mouse model of 3-NP-induced intoxication assessed as reduction in truncal dystonia at 20 mg/kg, ip measured after 5 days relative to control; format: functional; set-up: scale not given: the % may be the effect or the level left; settings: time 5 day, in the assay text read “overall motor score” for “truncal dystonia”
Summary of the method: (§4)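 C57BL/6 mice, 12 weeks old, n = 7 per group. 3-NP given i.p. twice daily, 10 h apart: 4 × 20, 4 × 40, 2 × 60 mg/kg (cumulative 360 mg/kg over 5 days). Compound 20 mg/kg i.p. in 13% hydroxypropyl-β-cyclodextrin with 2% Tween-80, given just before each morning 3-NP dose. Weight and motor scoring done before injections, last one 3 h after final 3-NP dose. Rotarod latency to fall read after the 360 mg/kg cumulative dose.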

[14] = Hydrolytic stability of the compound in mouse serum assessed as parent compound remaining measured after 1 hr; format: ADME, cell-free; settings: read-out: Stability; summary of the method: as §2
Mus musculus [15] = assay: Neuroprotective activity in C57BL/6 mouse model of 3-NP-induced intoxication assessed as effect on body weight at 20 mg/kg, ip measured after 5 days (91.4 %); format: functional; settings: time 5 day; summary of the method: as §4
Mus musculus [16] = assay: Antioxidant activity in C57BL/6 mouse model of 3-NP-induced oxidative stress assessed as increase in SOD2 mRNA expression at 20 mg/kg, ip by qRT-PCR method; format: functional, organism-based; summary of the method: as §4
Mus musculus [17] = assay: Neuroprotective activity in C57BL/6 mouse model of 3-NP-induced intoxication assessed as reduction in IL6 production at 20 mg/kg, ip by sandwich ELISA
Mus musculus [18] = assay: Neuroprotective activity in C57BL/6 mouse model of 3-NP-induced intoxication assessed as improvement in latency to fall at 20 mg/kg, ip by rotarod test relative to control; format: functional; summary of the method: as §4
[19] = Stability of the compound in human SH-SY5Y cells assessed as parent compound remaining measured after 72 hrs; format: ADME; settings: read-out: Stability; summary of the method: as §3
SH-SY5Y [20] = assay: Neuroprotective activity against H2O2-induced oxidative stress in human SH-SY5Y cells assessed as increase in cell viability at 100 uM pretreated with H2O2 for 10 mins followed by compound treatment and measured after 24 hrs by MTT assay relative to control; format: functional

SMILES | LC50 at 96 h [1] | NOAEL [3] | LOAEL [4] | Activity (RAW264.7 [5]) | Activity (SH-SY5Y [6]) | other results
Oc1ccc(/C=C/c2cc(O)cc(O)c2)cc1 [RESVERATROL] | > 1000 µM | 1000 µM | > 1000 µM |  |  | Activity (Danio rerio): Active; solubility [2]: 50 µg/mL (≈ 219 µM)
CCCCCCCC(=O)OC[C@H]1O[C@@H](Oc2cc(O)cc(/C=C/c3ccc(O)cc3)c2)[C@H](O)[C@@H](O)[C@@H]1O |  | 1 µM | 10 µM | Active |  | 
CC(C)[Si](Oc1cc(O)cc(/C=C/c2ccc(O)cc2)c1)(C(C)C)C(C)C |  |  |  |  | Active | Activity (SH-SY5Y [7]): > 50%
CC[Si](CC)(CC)Oc1cc(/C=C/c2ccc(O)cc2)cc(O[Si](CC)(CC)CC)c1 | 475 µM | 100 µM | 1000 µM | Active |  | Activity (Danio rerio): Active; inhibition (RAW264.7 [8]): Active
CC(C)[Si](Oc1ccc(/C=C/c2cc(O)cc(O[Si](C(C)C)(C(C)C)C(C)C)c2)cc1)(C(C)C)C(C)C | > 1000 µM | > 1000 µM | 1000 µM | Active | Active | Activity (RAW264.7 [9]): Active
CC[Si](CC)(CC)Oc1ccc(/C=C/c2cc(O)cc(O)c2)cc1 |  |  |  | Active |  | 
CC(C)(C)[Si](C)(C)Oc1cc(/C=C/c2ccc(O)cc2)cc(O[Si](C)(C)C(C)(C)C)c1 |  |  |  | Active | Active | 
CC[Si](CC)(CC)Oc1cc(O)cc(/C=C/c2ccc(O)cc2)c1 |  |  |  | Active |  | 
CCCCCCCC(=O)OC[C@@H]1O[C@H](Oc2ccc(/C=C/c3cc(O[Si](C(C)C)(C(C)C)C(C)C)cc(O[Si](C(C)C)(C(C)C)C(C)C)c3)cc2)[C@@H](O)[C@H](O)[C@H]1O | 407 µM | 100 µM | 1000 µM |  |  | Activity (Danio rerio): Active; Activity (Mus musculus [10]): Active; remaining at 24 h [11]: 15%; remaining at 72 h [12]: > 80%; Activity (Mus musculus [13]): 26.5%; remaining at 1 h [14]: 75%; Activity (Mus musculus [15]): 94.8%; Activity (Mus musculus [16]): Active; Activity (Mus musculus [17]): Active; Activity (Mus musculus [18]): 10%; remaining at 72 h [19]: > 80%
CC(C)[Si](Oc1ccc(/C=C/c2cc(O)cc(O)c2)cc1)(C(C)C)C(C)C |  |  |  |  | Active | Activity (SH-SY5Y [7]): > 50%
CC[Si](CC)(CC)Oc1ccc(/C=C/c2cc(O)cc(O[Si](CC)(CC)CC)c2)cc1 | 380 µM | 100 µM | 1000 µM | Active | Active | Activity (Danio rerio): Active
CC(C)[Si](Oc1ccc(/C=C/c2cc(O[C@@H]3O[C@H](CO)[C@@H](O)[C@H](O)[C@H]3O)cc(O[Si](C(C)C)(C(C)C)C(C)C)c2)cc1)(C(C)C)C(C)C | > 1000 µM | 1000 µM | 1000 µM |  |  | remaining at 72 h [12]: > 80%; remaining at 72 h [19]: > 80%
CC(C)(C)[Si](C)(C)Oc1ccc(/C=C/c2cc(O)cc(O[Si](C)(C)C(C)(C)C)c2)cc1 |  |  |  | Active | Active | 
CC(C)(C)[Si](C)(C)Oc1cc(O)cc(/C=C/c2ccc(O)cc2)c1 |  |  |  |  | Active | Activity (SH-SY5Y [7]): > 50%
CCCCCCCC(=O)OC[C@H]1O[C@@H](Oc2cc(/C=C/c3ccc(O[Si](C(C)C)(C(C)C)C(C)C)cc3)cc(O[Si](C(C)C)(C(C)C)C(C)C)c2)[C@H](O)[C@@H](O)[C@@H]1O | 407 µM | 100 µM | 1000 µM |  |  | 
CCNC(=O)Oc1ccc(/C=C/c2cc(O[Si](C(C)C)(C(C)C)C(C)C)cc(O[Si](C(C)C)(C(C)C)C(C)C)c2)cc1 |  | 1000 µM | 1000 µM |  |  | 
CC(C)[Si](Oc1cc(/C=C/c2ccc(O[C@H]3O[C@@H](CO)[C@H](O)[C@@H](O)[C@@H]3O)cc2)cc(O[Si](C(C)C)(C(C)C)C(C)C)c1)(C(C)C)C(C)C | > 1000 µM | 1000 µM | 1000 µM |  |  | 
CC(C)[Si](Oc1cc(/C=C/c2ccc(O)cc2)cc(O[Si](C(C)C)(C(C)C)C(C)C)c1)(C(C)C)C(C)C |  |  |  |  | Active | Activity (Danio rerio): Active; Activity (RAW264.7 [9]): Active; remaining at 72 h [12]: > 80%; Activity (SH-SY5Y [20]): 100%; remaining at 72 h [19]: > 80%
CCCC(=O)Oc1ccc(/C=C/c2cc(O[Si](CC)(CC)CC)cc(O[Si](CC)(CC)CC)c2)cc1 | 407 µM | 100 µM | 1000 µM |  |  | 
